Test results taken from ChEMBL document CHEMBL3044755, “5-Methyl-1,2,3-thiadiazoles synthesized via ugi reaction and their fungicidal and antiviral activities” (J Agric Food Chem, 2010).

Columns and labels:
[1] = system: Tobacco mosaic virus; assay: In vivo antiviral activity against Tobacco mosaic virus (TMV) infected tobacco leaves assessed as protective effect at 100 ug/ml treated 12 hr before viral inoculation measured at 2-3 days after viral challenge; type: functional
Summary of the method: (§1)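 Six-leaf tobacco; compound solution smeared over whole leaves, dried in greenhouse, then after 12 h TMV (5.88 10-2 μg/mL) rubbed onto upper three leaves, with solvent on lower three leaves as control. Local lesions counted 2-3 days post-inoculation, three repetitions. Inhibition (%) = (CK − A)/CK × 100 from mean lesion numbers.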

[2] = system: Fusarium graminearum; assay: Fungicidal activity against Fusarium graminearum at 50 ug/ml by growth inhibition method; type: functional; details: read-out: GI
Summary of the method: (§2)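 Mycelial growth inhibition on potato dextrose agar. The panel covered Alternaria solani, Botrytis cinerea, Cercospora arachidicola, C. beticola, Colletotrichum lagenarium, Fusarium oxysporum, Gibberella zeae, Puccinia triticina, Phytophthora infestans, Physalospora piricola, Pellicularia sasakii and Rhizoctonia solani.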

[3] = system: Cercospora beticola; assay: Fungicidal activity against Cercospora beticola at 50 ug/ml by growth inhibition method; type: functional; details: read-out: GI; summary of the method: as §2
[4] = system: Puccinia triticina; assay: Fungicidal activity against Puccinia triticina at 50 ug/ml by growth inhibition method; type: functional; details: read-out: GI; summary of the method: as §2
[5] = system: Tobacco mosaic virus; assay: In vivo antiviral activity against Tobacco mosaic virus (TMV) infected tobacco leaves assessed as curative effect at 500 ug/ml treated after viral inoculation measured at 2-3 days after viral challenge; type: functional
Summary of the method: (§3)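 Curative test: whole six-leaf tobacco leaves rubbed with TMV (5.88 10-2 μg/mL), dried in greenhouse, then compound smeared on upper three leaves and solvent on lower three as control. Local lesions scored 2-3 days after inoculation, three repetitions. Inhibition (%) = (CK − A)/CK × 100 on mean lesion numbers.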

[6] = system: Nicotiana tabacum; assay: Induction of systemic acquired resistance activity in TMV infected-Nicotiana tabacum (tobacco) leaves at 50 ug/ml; type: functional
Summary of the method: (§4)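 Tobacco/TMV system used for systemic acquired resistance induction. Inhibition ratio calculated from mean lesion numbers on inoculated leaves relative to corresponding control. Tiadinil and ribavirin run as controls.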

[7] = system: Botryosphaeria berengeriana; assay: Fungicidal activity against Botryosphaeria berengeriana at 50 ug/ml by growth inhibition method; type: functional; details: read-out: GI; summary of the method: as §2
[8] = system: Tobacco mosaic virus; assay: In vivo antiviral activity against Tobacco mosaic virus (TMV) infected tobacco leaves assessed as curative effect at 100 ug/ml treated after viral inoculation measured at 2-3 days after viral challenge; type: functional; summary of the method: as §3
[9] = system: Tobacco mosaic virus; assay: In vitro antiviral activity against Tobacco mosaic virus (TMV) infected tobacco leaves at 500 ug/ml; type: functional
[10] = system: Rhizoctonia solani; assay: Fungicidal activity against Rhizoctonia solani at 50 ug/ml by growth inhibition method; type: functional; details: read-out: GI; summary of the method: as §2
[11] = system: Alternaria solani; assay: Fungicidal activity against Alternaria solani at 50 ug/ml by growth inhibition method; type: functional; details: read-out: GI; summary of the method: as §2
[12] = system: Phytophthora infestans; assay: Fungicidal activity against Phytophthora infestans at 50 ug/ml by growth inhibition method; type: functional; details: read-out: GI; summary of the method: as §2
[13] = system: Mycosphaerella arachidis; assay: Fungicidal activity against Mycosphaerella arachidis at 50 ug/ml by growth inhibition method; type: functional; details: read-out: GI; summary of the method: as §2
[14] = system: Tobacco mosaic virus; assay: In vivo antiviral activity against Tobacco mosaic virus (TMV) infected tobacco leaves assessed as inactivation effect at 100 ug/ml co-treated with virus for 30 min before inoculation onto leaves measured at 2-3 days after viral challenge; type: functional
Summary of the method: (§5)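 TMV (5.88 10-2 μg/mL) mixed with equal volume of compound solution for 30 min, then rubbed onto upper three leaves of six-leaf tobacco; solvent on lower three leaves as control. Lesions counted 2-3 days later, three repetitions. Inhibition (%) = (CK − A)/CK × 100 from mean lesion counts.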

[15] = system: Tobacco mosaic virus; assay: In vivo antiviral activity against Tobacco mosaic virus (TMV) infected tobacco leaves assessed as inactivation effect at 500 ug/ml co-treated with virus for 30 min before inoculation onto leaves measured at 2-3 days after viral challenge; type: functional; summary of the method: as §5
[16] = system: Nicotiana tabacum; assay: Phytotoxicity against Nicotiana tabacum (tobacco) plant; type: organism-based; details: in vivo
[17] = system: Thanatephorus cucumeris; assay: Fungicidal activity against Thanatephorus cucumeris at 50 ug/ml by growth inhibition method; type: functional; details: read-out: GI; summary of the method: as §2
[18] = system: Colletotrichum lagenaria; assay: Fungicidal activity against Colletotrichum lagenaria at 50 ug/ml by growth inhibition method; type: functional; details: read-out: GI; summary of the method: as §2
[19] = system: Tobacco mosaic virus; assay: In vitro antiviral activity against Tobacco mosaic virus (TMV) infected tobacco leaves at 100 ug/ml; type: functional
[20] = system: Tobacco mosaic virus; assay: In vivo antiviral activity against Tobacco mosaic virus (TMV) infected tobacco leaves assessed as protective effect at 500 ug/ml treated 12 hr before viral inoculation measured at 2-3 days after viral challenge; type: functional; summary of the method: as §1
[21] = system: Nicotiana tabacum; assay: Induction of systemic acquired resistance activity in TMV infected-Nicotiana tabacum (tobacco) leaves at 100 ug/ml; type: functional; summary of the method: as §4
[22] = system: Fusarium oxysporum; assay: Fungicidal activity against Fusarium oxysporum at 50 ug/ml by growth inhibition method; type: functional; details: read-out: GI; summary of the method: as §2
[23] = system: Tobacco mosaic virus; assay: In vitro antiviral activity against Tobacco mosaic virus (TMV) infected tobacco leaves at 200 ug/ml; type: functional
[24] = system: Botrytis cinerea; assay: Fungicidal activity against Botryotinia fuckeliana at 50 ug/ml by growth inhibition method; type: functional; details: read-out: GI; summary of the method: as §2

SMILES | Activity [1] [%] | inhibition of growth at 50 µg/mL [2] [%] | inhibition of growth at 50 µg/mL [3] [%] | inhibition of growth at 50 µg/mL [4] [%] | Activity [6] [%] | inhibition of growth at 50 µg/mL [7] [%] | inhibition at 500 µg/mL [9] [%] | inhibition of growth at 50 µg/mL [11] [%] | inhibition of growth at 50 µg/mL [12] [%] | inhibition of growth at 50 µg/mL [13] [%] | Activity [14] [%] | Activity [15] [%] | Activity [16] | inhibition of growth at 50 µg/mL [17] [%] | inhibition of growth at 50 µg/mL [18] [%] | Activity [20] [%] | Activity [21] [%] | inhibition of growth at 50 µg/mL [22] [%] | inhibition at 200 µg/mL [23] [%] | inhibition of growth at 50 µg/mL [24] [%] | other results
Cc1cccc(C(C(=O)NC2CCCCC2)N(C(=O)c2nnsc2C)c2ccc(C)c(F)c2)c1 (configuration not stated) | 10 | 36 | 25 | 0 | 40 | 0 | 29 | 6 | 1 | 0 | 38 | 69 | Non-toxic | 0 | 0 | 8 | 54 |  |  |  | Activity [5]: 38%; Activity [8]: 29%; inhibition of growth at 50 µg/mL [10]: 37%; inhibition at 100 µg/mL [19]: 44%
Cc1ccc(N(C(=O)c2nnsc2C)C(C(=O)NC2CCCCC2)c2cccc(O)c2)cc1F (configuration not stated) | 43 | 14 | 25 | 0 | 32 | 0 | 48 | 0 | 6 | 0 | 44 | 67 | Non-toxic | 0 | 0 | 44 | 76 |  |  |  | Activity [5]: 57%; Activity [8]: 23%; inhibition of growth at 50 µg/mL [10]: 30%; inhibition at 100 µg/mL [19]: 25%
Cc1ccc(N(C(=O)c2nnsc2C)C(C(=O)NC(C)C)c2ccccc2C(F)(F)F)cc1Cl (configuration not stated) |  | 24 | 23 |  |  | 43 | 16 | 36 | 13 | 18 |  |  |  | 57 | 17 |  |  | 10 | 29 | 70 | 
Cc1ccc(C(C(=O)NC(C)C)N(C(=O)c2nnsc2C)c2ccc(C)c(Cl)c2)cc1 (configuration not stated) |  | 0 | 9 |  |  | 37 | 21 | 34 | 0 | 33 |  |  |  | 60 | 11 |  |  | 19 | 11 | 79 | 
Cc1ccc(N(C(=O)c2nnsc2C)C(C(=O)NC(C)C)c2ccc(O)cc2)cc1Cl (configuration not stated) | 8 | 20 | 17 |  | 23 | 36 | 4 | 37 | 23 | 17 | 50 | 64 | Non-toxic | 65 | 10 | 36 | 41 | 23 | 0 | 76 | 
Cc1ccc(N(C(=O)c2nnsc2C)C(C(=O)NC(C)C)c2ccc([N+](=O)[O-])cc2)cc1Cl (configuration not stated) |  | 4 | 9 |  |  | 33 | 19 | 39 | 21 | 17 |  |  |  | 60 | 4 |  |  | 23 | 14 | 79 | 
